# In ChEMBL document CHEMBL1153632, “HCV NS5B polymerase inhibitors 1: Synthesis and in vitro activity of 2-(1,1-dioxo-2H-[1,2,4]benzothiadiazin-3-yl)-1-hydroxynaphthalene derivatives” (Bioorg Med Chem Lett, 2009):
# Experiments:
# Hepatitis C virus = assay: Antiviral activity against HCV 1b infected in human HuH7 cells after 46 to 50 hrs by luc/neo ET replicon assay; format: functional, organism-based, Hepacivirus hominis; settings: genotype 1b, Huh-7
# In short: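 Huh-7 cells stably carrying luc/neo ET replicon, grown in DMEM with 10% FCS, were seeded at 5 × 10³ cells/well. Serially diluted compounds were added about 24 h after plating, at 1% final DMSO. After 46–50 h exposure, cells were lysed with BrightGLO reagent for 2 min at 20 °C and luminescence was read.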
# [1] = Inhibition of HCV isolate HC-J4 NS5B deltaC21 polymerase; set-up: species or system Hepatitis C virus isolate HC-J4
# In short: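 Genotype 1b J4 ΔC21 enzyme (5 nM) in 20 mM Tris pH 7.5 with 5 mM MgCl₂, 5 mM KCl, 1 mM EDTA, 2 mM DTT and 0.01% BSA, room temperature. Serial DMSO dilutions were preincubated with enzyme for 5 min. Reaction was started with 250 nM 5′-biotin-rU₁₂ primer, poly-rA template, UTP and ³H-UTP, in 5% DMSO, and run 2 h. Stopped with EDTA/streptavidin SPA beads, then CsCl; scintillation counting.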
# [2] = Inhibition of HCV 1a NS5B polymerase; set-up: species or system Hepatitis C virus subtype 1a
# [3] = Cytotoxicity against human HuH7 cells; format: cell-based, Huh-7
Compound,EC50 (Hepatitis C virus),IC50 [1],IC50 [2],CC50 [3]
CC(C)CC[C@@]1(C)C(=O)C(C2=NS(=O)(=O)c3cc(NS(C)(=O)=O)ccc3N2)=C(O)c2ccccc21,,0.00033 µM,0.00125 µM,
COc1c(C2=NS(=O)(=O)c3ccccc3N2)cc(CCC(C)C)c2ccccc12,9.5 µM,27 µM,,13 µM
COc1c(C2=NS(=O)(=O)c3cc(NS(C)(=O)=O)ccc3N2)c(OC)c2ccccc2c1CCC(C)C,> 100 µM,0.63 µM,,40 µM
COc1c(C2=NS(=O)(=O)c3cc(NS(C)(=O)=O)ccc3N2)cc(CCC(C)C)c2ccccc12,21 µM,0.048 µM,,51 µM
CC(C)CCc1c(O)c2c(c3ccccc13)OCN1C2=NS(=O)(=O)c2cc(NS(C)(=O)=O)ccc21,34 µM,0.53 µM,,> 100 µM
CC(C)CCc1c2c(c(O)c3ccccc13)C1=NS(=O)(=O)c3cc(NS(C)(=O)=O)ccc3N1CO2,> 100 µM,8.7 µM,,> 100 µM
CC(C)CCc1cc(C2=NS(=O)(=O)c3ccccc3N2)c(O)c2ccccc12,26 µM,8.4 µM,,37 µM
CC(C)CCc1cc(C2=NS(=O)(=O)c3cc(NS(C)(=O)=O)ccc3N2)c(O)c2ccccc12,4.3 µM,0.15 µM,,> 100 µM
CC(C)CCc1c(F)c(C2=NS(=O)(=O)c3ccccc3N2)c(O)c2ccccc12,19 µM,0.11 µM,,12 µM
CC(C)CCc1c2c(c(O)c3ccccc13)C1=Nc3ccc(NS(C)(=O)=O)cc3S(=O)(=O)N1CO2,8.4 µM,0.49 µM,,33 µM
CC(C)CCc1c(O)c2c(c3ccccc13)OCN1C2=Nc2ccc(NS(C)(=O)=O)cc2S1(=O)=O,12 µM,1.3 µM,,35 µM

# Continued by falling EC50 (Hepatitis C virus), values first:
EC50 (Hepatitis C virus),IC50 [1],IC50 [2],Compound,CC50 [3]
2.9 µM,0.037 µM,,COc1c(C2=NS(=O)(=O)c3cc(NS(C)(=O)=O)ccc3N2)c(O)c2ccccc2c1CCC(C)C,120 µM
2.7 µM,0.031 µM,,CC(C)CCc1c(F)c(C2=NS(=O)(=O)c3cc(NS(C)(=O)=O)ccc3N2)c(O)c2ccccc12,> 100 µM
1.1 µM,0.005 µM,,COc1c(C2=NS(=O)(=O)c3cc(NS(C)(=O)=O)ccc3N2)c(O)c(CCC(C)C)c2ccccc12,110 µM
0.417 µM,,,CC(C)CCn1c(=O)c(C2=NS(=O)(=O)c3ccccc3N2)c(O)c2ccccc21,
0.019 µM,< 0.005 µM,,CC(C)CCC1(O)C(=O)C(C2=NS(=O)(=O)c3cc(NS(C)(=O)=O)ccc3N2)=C(O)c2ccccc21 (stereo not given),> 100 µM
